Source: ChEMBL document CHEMBL4665839, “Pyrrolo[2',3':3,4]cyclohepta[1,2-d][1,2]oxazoles, a New Class of Antimitotic Agents Active against Multiple Malignant Cell Types” (J Med Chem, 2020)
Active and inactive are the calls of the source. The calls are words filed in the database; no cut-off is given here.

Tests used:
HeLa [1] = assay: Induction of cell cycle arrest in human Hela cells assessed as reduction of cells at S phase 1 uM incubated for 24 hrs by PI staining based flow cytometric analysis; type: functional
[2] = Cytotoxicity against human PBL assessed as reduction in cell viability incubated for 72 hrs by MTT assay; type: cell-based; conditions: peripheral blood lymphocytes (PBL)
In short: (§1)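 PBLs from healthy donor buffy coats isolated by density-gradient centrifugation, washed, held overnight at 1.0 × 10^6 cells/mL in RPMI-1640 with 10% FBS. Nonadherent cells reseeded at 5 × 10^5 cells/mL, either with 2.5 μg/mL PHA (proliferating) or without (resting). Graded compound concentrations for 72 h, viability by MTT. GI50 = concentration inhibiting growth 50%; mean ± SEM of three separate experiments.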

[3] = Cytotoxicity against human PBL assessed as reduction in cell viability in presence of mitogenic stimulus phytohaemagglutinin incubated for 72 hrs by MTT assay; type: cell-based; in short: as §1
HeLa [4] = assay: Induction of cell cycle arrest in human Hela cells assessed as accumulation at M phase at 1 uM incubated for 24 hrs by PI staining based flow cytometric analysis; type: functional
HeLa [5] = assay: Induction of cell cycle arrest in human Hela cells assessed as accumulation at G2/M phase at 0.25 uM incubated for 24 hrs by PI staining based flow cytometric analysis; type: functional
In short: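 HeLa cells (5 × 10^5) exposed to compound at several concentrations for 24 h, then collected, fixed in ice-cold 70% ethanol, treated with lysis buffer containing RNase A and 0.1% Triton X-100, stained with propidium iodide. DNA content measured by flow cytometry; percentage of cells in each cycle phase derived from DNA histograms. Mean ± SEM of three experiments.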

HeLa [6] = assay: Induction of apoptosis in human HeLa cells assessed as cleaved PARP protein expression at 0.5 uM incubated for 48 hrs by Western blot analysis relative to control; type: functional
In short: (§2)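 HeLa cells treated at 0.1 or 0.5 μM for 24 or 48 h, washed in ice-cold PBS, lysed on ice 30 min, cleared at 15 000g, 4 °C. 10 μg protein per lane on SDS-PAGE, transferred to PVDF, blocked overnight in 5% BSA at 4 °C. Primary antibodies 2 h at room temperature, peroxidase secondaries 1 h, ECL detection. Membranes reprobed for GAPDH; densitometry reported as protein/GAPDH ratio.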

HeLa [7] = assay: Induction of apoptosis in human Hela cells assessed as increase in apoptotic cells at 0.5 uM incubated for 24 to 48 hrs by Annexin V-FITC/propidium iodide staining based flow cytometry; type: functional, cell-based; conditions: time hrs 24-48
In short: (§3)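 HeLa cells exposed 24 or 48 h, harvested, double-stained with annexin-V-FITC and PI, then read by flow cytometry. Gates: live (annexin-V–/PI–), early apoptotic (annexin-V+/PI–), late apoptotic (annexin-V+/PI+), necrotic (annexin-V–/PI+). Mean ± SEM of three independent experiments.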

HeLa [8] = assay: Induction of cell cycle arrest in human Hela cells assessed as accumulation at G2/M phase at 0.125 uM incubated for 24 hrs by PI staining based flow cytometric analysis; type: functional
In short: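 5 × 10^5 HeLa cells treated 24 h over a range of concentrations, fixed in ice-cold 70% ethanol, treated with lysis buffer containing RNase A and 0.1% Triton X-100, PI-stained. DNA content read by flow cytometry; phase distribution is mean ± SEM of three experiments.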

HeLa [9] = assay: Induction of apoptosis in human HeLa cells assessed as XIAP protein expression at 0.1 uM incubated for 48 hrs by Western blot analysis relative to control; type: functional; in short: as §2
HeLa [10] = assay: Induction of cell cycle arrest in human Hela cells assessed as phosphorylated cdc2 expression at 0.5 uM incubated for 48 hrs by Western blot analysis relative to control; type: functional; in short: as §2
HeLa [11] = assay: Induction of cell cycle arrest in human Hela cells assessed as phosphorylated cdc2 expression at 0.1 uM incubated for 48 hrs by Western blot analysis relative to control; type: functional; in short: as §2
HeLa [12] = assay: Induction of apoptosis in human HeLa cells assessed as MCL1 protein expression at 0.5 uM incubated for 48 hrs by Western blot analysis relative to control; type: functional; in short: as §2
HeLa [13] = assay: Induction of apoptosis in human HeLa cells assessed as MCL1 protein expression at 0.1 uM incubated for 48 hrs by Western blot analysis relative to control; type: functional; in short: as §2
HeLa [14] = assay: Induction of apoptosis in human HeLa cells assessed as XIAP protein expression at 0.5 uM incubated for 24 hrs by Western blot analysis relative to control; type: functional; in short: as §2
HeLa [15] = assay: Induction of cell cycle arrest in human Hela cells assessed as phosphorylated cdc2 expression at 0.1 uM incubated for 24 hrs by Western blot analysis relative to control; type: functional; in short: as §2
HeLa [16] = assay: Induction of cell cycle arrest in human Hela cells assessed as phosphorylated cdc2 expression at 0.5 uM incubated for 24 hrs by Western blot analysis relative to control; type: functional; in short: as §2
HeLa [17] = assay: Induction of apoptosis in human HeLa cells assessed as MCL1 protein expression at 0.5 uM incubated for 24 hrs by Western blot analysis relative to control; type: functional; in short: as §2
HeLa [18] = assay: Induction of cell cycle arrest in human Hela cells assessed as cdc25c expression at 0.1 uM incubated for 48 hrs by Western blot analysis relative to control; type: functional; in short: as §2
HeLa [19] = assay: Induction of apoptosis in human HeLa cells assessed as MCL1 protein expression at 0.1 uM incubated for 24 hrs by Western blot analysis relative to control; type: functional; in short: as §2
HeLa [20] = assay: Induction of apoptosis in human Hela cells assessed as increase in necrotic cells at 0.5 uM incubated for 24 to 48 hrs by Annexin V-FITC/propidium iodide staining based flow cytometry; type: functional, cell-based; conditions: time hrs 24-48; in short: as §3
HeLa [21] = assay: Induction of cell cycle arrest in human Hela cells assessed as cyclin B expression at 0.5 uM incubated for 48 hrs by Western blot analysis relative to control; type: functional; in short: as §2
HeLa [22] = assay: Induction of cell cycle arrest in human Hela cells assessed as cdc25c expression at 0.1 uM incubated for 24 hrs by Western blot analysis relative to control; type: functional; in short: as §2
HeLa [23] = assay: Induction of cell cycle arrest in human Hela cells assessed as cyclin B expression at 0.1 uM incubated for 24 hrs by Western blot analysis relative to control; type: functional; in short: as §2
HeLa [24] = assay: Induction of cell cycle arrest in human Hela cells assessed as accumulation at G2/M phase incubated for 24 hrs by PI staining based flow cytometric analysis; type: functional
HeLa [25] = assay: Induction of cell cycle arrest in human Hela cells assessed as cyclin B expression at 0.1 uM incubated for 48 hrs by Western blot analysis relative to control; type: functional; in short: as §2
HeLa [26] = assay: Induction of apoptosis in human HeLa cells assessed as cleaved PARP protein expression at 0.1 uM incubated for 48 hrs by Western blot analysis relative to control; type: functional; in short: as §2
HeLa [27] = assay: Induction of cell cycle arrest in human Hela cells assessed as cyclin B expression at 0.5 uM incubated for 24 hrs by Western blot analysis relative to control; type: functional; in short: as §2
HeLa [28] = assay: Induction of reactive oxygen species generation in human HeLa cells at 0.5 uM treated for 48 hrs by H2DCFDA staining based flow cytometry; type: functional, cell-based
In short: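 After treatment, HeLa cells pelleted and resuspended in PBS containing 0.1 μM H2DCFDA, incubated 30 min at 37 °C, then washed back into PBS. DCF fluorescence measured by flow cytometry (excitation 488 nm, emission 530 nm). Mean ± SEM of three independent experiments.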

HeLa [29] = assay: Induction of cell cycle arrest in human Hela cells assessed as cdc25c expression at 0.5 uM incubated for 24 hrs by Western blot analysis relative to control; type: functional; in short: as §2
HeLa [30] = assay: Induction of apoptosis in human HeLa cells assessed as cleaved PARP protein expression at 0.5 uM incubated for 24 hrs by Western blot analysis relative to control; type: functional; in short: as §2
HeLa [31] = assay: Induction of apoptosis in human HeLa cells assessed as cleaved PARP protein expression at 0.1 uM incubated for 24 hrs by Western blot analysis relative to control; type: functional; in short: as §2
HeLa [32] = assay: Induction of apoptosis in human HeLa cells assessed as XIAP protein expression at 0.1 uM incubated for 24 hrs by Western blot analysis relative to control; type: functional; in short: as §2

In the case of CCOC(=O)c1cc2c(n1Cc1cccc(OC)c1)-c1oncc1CCC2, the Activity (HeLa [1]) is reported as “Active”, the GI50 at 72 h [2] is reported as over 100 µM and the GI50 at 72 h [3] is reported as over 100 µM. For the same molecule, the Activity (HeLa [4]) was “Active”.

With CCOC(=O)c1c(Cl)c2c(n1Cc1cc(OC)cc(OC)c1)-c1oncc1CCC2 the GI50 at 72 h [2] was over 100 µM, the GI50 at 72 h [3] was over 100 µM and the Activity (HeLa [5]) was “Active”.

With CCOC(=O)c1cc2c(n1Cc1cc(OC)cc(OC)c1)-c1oncc1CCC2 the “fold change (FC)” value (HeLa [6]) was 42.83, the Activity (HeLa [7]) was “Active” and the Activity (HeLa [8]) was “Active”. For the same molecule, the “fold change (FC)” value (HeLa [9]) was 0.12, the “fold change (FC)” value (HeLa [10]) was 0.31 and the “fold change (FC)” value (HeLa [11]) was 0.17. The GI50 at 72 h [2] was over 100 µM, the “fold change (FC)” value (HeLa [12]) was 0.38 and the “fold change (FC)” value (HeLa [13]) was 0.37. The “fold change (FC)” value (HeLa [14]) was 0.54, the “fold change (FC)” value (HeLa [15]) was 0.51 and the “fold change (FC)” value (HeLa [16]) was 0.31. The “fold change (FC)” value (HeLa [17]) was 0.11, the “fold change (FC)” value (HeLa [18]) was 0.23 and the “fold change (FC)” value (HeLa [19]) was 0.37. The Activity (HeLa [20]) was “Active”, the “fold change (FC)” value (HeLa [21]) was 2.05 and the “fold change (FC)” value (HeLa [22]) was 0.23. For the same molecule, the GI50 at 72 h [3] was over 100 µM, the “fold change (FC)” value (HeLa [23]) was 18.74 and the Activity (HeLa [24]) was “Dose-dependent effect”. The “fold change (FC)” value (HeLa [25]) was 2.39, the “fold change (FC)” value (HeLa [26]) was 13.8 and the “fold change (FC)” value (HeLa [27]) was 64.07. The Activity (HeLa [28]) was “Active”, the “fold change (FC)” value (HeLa [29]) was 0.05 and the “fold change (FC)” value (HeLa [30]) was 42.13. For the same molecule, the “fold change (FC)” value (HeLa [31]) was 17.65 and the “fold change (FC)” value (HeLa [32]) was 0.91.
